Test results reported in ChEMBL document CHEMBL4145466, “Design, synthesis, and biological evaluation of novel combretastatin A-4 thio derivatives as microtubule targeting agents” (Eur J Med Chem, 2018).
pIC50: −log10 of the molar value. Activity calls are given as the source filed them. The calls are words filed in the database; no cut-off is given here.

Columns and labels:
SK-OV-3 [1] = test: Induction of apoptosis in human SKOV3 cells after 24 hrs by FITC Annexin V/propidium iodide staining-based FACScan flow cytometric analysis; format: functional, cell-based
Summary of the method: (§1)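 After 24 h of compound exposure, 1 × 10^6 cells were labelled with annexin V-FITC and PI for 15 min at 25 °C in the dark. They were read on a FACScan with 488 nm excitation, detecting FITC at 525 nm and PI at 620 nm. Results are mean ± SD of three independent experiments, with Dunnett's test against control.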

Tubulin [2] = test: Inhibition of tubulin polymerization in human HaCaT cells assessed as micronuclei formation at 1 uM after 24 hrs by ELISA; format: cell-based
MDA-MB-231 [3] = test: Induction of apoptosis in human MDA-MB-231 cells after 24 hrs by FITC Annexin V/propidium iodide staining-based FACScan flow cytometric analysis; format: functional, cell-based; summary of the method: as §1
Tubulin [4] = test: Inhibition of tubulin polymerization in human HaCaT cells assessed as micronuclei formation at 1 uM after 24 hrs by Hoechst 33258/FITC staining-based […]; format: cell-based
Summary of the method: (§2)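 Cells seeded at 12.5 × 10^4 per well and exposed to 1 µM compound for 24 h. Nuclei were stained with Hoechst 33258 (10 µg/mL, 30 min, 37 °C), then fixed in 4% formaldehyde/PBS (15 min, RT). Cells were permeabilized with 1% Triton X-100, blocked with 2% BSA/PBS for 1 h, and incubated with anti-α-tubulin-FITC (1:50) overnight at 4 °C. Imaged by fluorescence microscopy.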

MCF7 [5] = test: Cytotoxicity against human MCF7 cells after 48 hrs by MTT assay; format: functional, cell-based; settings: MCF7, 48 h
Summary of the method: (§3)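 Cells in DMEM with 10% FBS were plated at 2 × 10^4 per well and left overnight, then treated for 48 h at 0.6–20 µM (six concentrations) from 10 mM DMSO stocks. MTT was added for 2 h, and formazan was dissolved in DMSO and read at 570 nm. Viability was expressed as % of control, with IC50 taken from dose-response curves. Results are mean ± SD of three independent experiments.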

Tubulin [6] = test: Inhibition of tubulin polymerization in human HaCaT cells assessed as perturbation in cytoskeleton structure at 1 uM after 24 hrs by Hoechst 33258/FITC staining-based […]; format: cell-based; summary of the method: as §2
HaCaT [7] = test: Induction of apoptosis in human HaCaT cells assessed as increase in histone-associated DNA fragments in oligonucleosomes at 0.1 uM after 24 hrs by ELISA; format: cell-based
Summary of the method: (§4)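 HaCaT cells (2 × 10^4), grown in DMEM with 10% FBS, penicillin/streptomycin and 2 mM L-glutamine, exposed to compound (DMSO stock) for 24 h. Cells lysed, supernatant taken after centrifugation and incubated 2 h on a streptavidin-coated plate with anti-histone-biotin and anti-DNA-peroxidase. ABTS added for 30 min, A405 read. Output is enrichment factor vs control, mean ± SD of three independent experiments.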

SK-OV-3 [8] = test: Induction of apoptosis in human SKOV3 cells assessed as increase in histone-associated DNA fragments in mononucleosomes at 0.1 uM after 24 hrs by ELISA; format: functional, cell-based
Summary of the method: (§5)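 Cells (2 × 10^4) were incubated for 24 h at 0.1, 0.5 or 1 µM, lysed and centrifuged. Supernatants went onto a streptavidin plate with anti-histone-biotin and anti-DNA-peroxidase for 2 h, followed by ABTS for 30 min and a reading at 405 nm. Nucleosome content was expressed as an enrichment factor, as mean ± SD of three experiments.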

HeLa [9] = test: Induction of apoptosis in human HeLa cells after 24 hrs by FITC Annexin V/propidium iodide staining-based FACScan flow cytometric analysis; format: functional, cell-based; summary of the method: as §1
MCF7 [10] = test: Cell cycle arrest in human MCF7 cells assessed as accumulation of cells at G2/M phase at 0.1 to 1 uM after 24 hrs by propidium iodide staining-based FACS analysis; format: functional
Summary of the method: (§6)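 Cells were seeded at 5 × 10^5 per well in DMEM with 10% FBS and left overnight, then exposed to 0.1, 0.5 or 1 µM for 24 h. DMSO served as the negative control and 50 nM camptothecin as the positive control. Cells were trypsinized, fixed in 70% ethanol for 30 min at 4 °C, stained with 50 µg/mL PI plus 100 µg/mL RNase A for 30 min in the dark, and analysed by flow cytometry. Results are mean ± SD of three experiments, compared by ANOVA with Dunnett's test.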

HeLa [11] = test: Induction of apoptosis in human HeLa cells assessed as increase in histone-associated DNA fragments in mononucleosomes at 0.1 uM after 24 hrs by ELISA; format: functional, cell-based; summary of the method: as §5
HeLa [12] = test: Induction of apoptosis in human HeLa cells assessed as increase in histone-associated DNA fragments in oligonucleosomes at 0.1 uM after 24 hrs by ELISA; format: functional, cell-based; summary of the method: as §5
A549 = test: Cytotoxicity against human A549 cells after 48 hrs by MTT assay; format: functional, cell-based; settings: A549, 48 h
[13] = Cytotoxicity against human CCD39Lu cells after 48 hrs by MTT assay; format: cell-based; summary of the method: as §3
A-431 [14] = test: Cytotoxicity against human A431 cells after 48 hrs by MTT assay; format: functional, cell-based; settings: A-431, 48 h; summary of the method: as §3
MCF7 [15] = test: Induction of apoptosis in human MCF7 cells assessed as increase in histone-associated DNA fragments in oligonucleosomes at 0.1 uM after 24 hrs by ELISA; format: functional, cell-based; summary of the method: as §5
HaCaT [16] = test: Cell cycle arrest in human HaCaT cells assessed as accumulation of cells at G2/M phase at 0.1 to 1 uM after 24 hrs by propidium iodide staining-based FACS analysis; summary of the method: as §6
HeLa [17] = test: Cytotoxicity against human HeLa cells after 48 hrs by MTT assay; format: functional, cell-based; summary of the method: as §3
HaCaT [18] = test: Induction of apoptosis in human HaCaT cells after 24 hrs by FITC Annexin V/propidium iodide staining-based FACScan flow cytometric analysis; format: cell-based; summary of the method: as §1
MDA-MB-231 [19] = test: Cell cycle arrest in human MDA-MB-231 cells assessed as accumulation of cells at G2/M phase at 0.1 to 1 uM after 24 hrs by propidium iodide staining-based FACS analysis; format: functional; summary of the method: as §6
SK-OV-3 [20] = test: Cell cycle arrest in human SKOV3 cells assessed as accumulation of cells at G2/M phase at 0.1 to 1 uM after 24 hrs by propidium iodide staining-based FACS analysis; format: functional; summary of the method: as §6
MDA-MB-231 [21] = test: Induction of apoptosis in human MDA-MB-231 cells assessed as increase in histone-associated DNA fragments in mononucleosomes at 0.1 uM after 24 hrs by ELISA; format: functional, cell-based; summary of the method: as §5
[22] = Inhibition of porcine tubulin polymerization after 1 hr by spectrophotometric analysis; parameters: species or system Sus scrofa
Summary of the method: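 Polymerization was started by shifting from 4 °C to 37 °C, and absorbance was followed at 37 °C for 60 min. The vehicle served as control.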

SK-OV-3 [23] = test: Induction of apoptosis in human SKOV3 cells assessed as increase in histone-associated DNA fragments in oligonucleosomes at 0.1 uM after 24 hrs by ELISA; format: functional, cell-based; summary of the method: as §5
A-431 [24] = test: Induction of apoptosis in human A431 cells assessed as increase in histone-associated DNA fragments in oligonucleosomes at 0.1 uM after 24 hrs by ELISA; format: functional, cell-based; summary of the method: as §5
HaCaT [25] = test: Induction of apoptosis in human HaCaT cells assessed as increase in histone-associated DNA fragments in mononucleosomes at 0.1 uM after 24 hrs by ELISA; format: cell-based; summary of the method: as §4
MDA-MB-231 [26] = test: Cytotoxicity against human MDA-MB-231 cells after 48 hrs by MTT assay; format: functional, cell-based; settings: MDA-MB-231, 48 h; summary of the method: as §3
A-431 [27] = test: Induction of apoptosis in human A431 cells assessed as increase in histone-associated DNA fragments in mononucleosomes at 0.1 uM after 24 hrs by ELISA; format: functional, cell-based; summary of the method: as §5
MCF7 [28] = test: Induction of apoptosis in human MCF7 cells after 24 hrs by FITC Annexin V/propidium iodide staining-based FACScan flow cytometric analysis; format: functional, cell-based; summary of the method: as §1
MDA-MB-231 [29] = test: Induction of apoptosis in human MDA-MB-231 cells assessed as increase in histone-associated DNA fragments in oligonucleosomes at 0.1 uM after 24 hrs by ELISA; format: functional, cell-based; summary of the method: as §5
HaCaT [30] = test: Cytotoxicity against human HaCaT cells after 48 hrs by MTT assay; format: cell-based; summary of the method: as §3
MCF7 [31] = test: Induction of apoptosis in human MCF7 cells assessed as increase in histone-associated DNA fragments in mononucleosomes at 0.1 uM after 24 hrs by ELISA; format: functional, cell-based; summary of the method: as §5
Tubulin [32] = test: Inhibition of tubulin polymerization in human HaCaT cells assessed as perturbation in cytoskeleton structure at 1 uM after 24 hrs by ELISA; format: cell-based
A-431 [33] = test: Induction of apoptosis in human A431 cells after 24 hrs by FITC Annexin V/propidium iodide staining-based FACScan flow cytometric analysis; format: functional, cell-based; summary of the method: as §1
A-431 [34] = test: Cell cycle arrest in human A431 cells assessed as accumulation of cells at G2/M phase at 0.1 to 1 uM after 24 hrs by propidium iodide staining-based FACS analysis; format: functional; summary of the method: as §6
SK-OV-3 [35] = test: Cytotoxicity against human SKOV3 cells after 48 hrs by MTT assay; format: functional, cell-based; settings: SK-OV-3, 48 h; summary of the method: as §3

COc1ccc(/C=C\c2cc(OC)c(OC)c(OC)c2)cc1O [COMBRETASTATIN A4]
Activity (SK-OV-3 [1]): Dose-dependent effect | inhibition (INH) (Tubulin [2]): Active | Activity (MDA-MB-231 [3]): Dose-dependent effect | inhibition (INH) (Tubulin [4]): Active | pIC50 (MCF7 [5]): 6.77 | inhibition (INH) (Tubulin [6]): Active | Activity (HaCaT [7]): Toxic | Activity (SK-OV-3 [8]): Active | Activity (HeLa [9]): Dose-dependent effect | Activity (MCF7 [10]): Active | Activity (HeLa [11]): Active | Activity (HeLa [12]): Active | pIC50 (A549): < 4.70 | pIC50 [13]: 8.05 | pIC50 (A-431 [14]): 6.60 | Activity (MCF7 [15]): Active | Activity (HaCaT [16]): Toxic | pIC50 (HeLa [17]): 6.96 | Activity (HaCaT [18]): Dose-dependent effect | Activity (MDA-MB-231 [19]): Active | Activity (SK-OV-3 [20]): Active | Activity (MDA-MB-231 [21]): Active | pIC50 [22]: 5.57 | Activity (SK-OV-3 [23]): Active | Activity (A-431 [24]): Active | Activity (HaCaT [25]): Toxic | pIC50 (MDA-MB-231 [26]): 6.25 | Activity (A-431 [27]): Active | Activity (MCF7 [28]): Dose-dependent effect | Activity (MDA-MB-231 [29]): Active | pIC50 (HaCaT [30]): 6.72 | Activity (MCF7 [31]): Active | inhibition (INH) (Tubulin [32]): Active | Activity (A-431 [33]): Dose-dependent effect | Activity (A-431 [34]): Active | pIC50 (SK-OV-3 [35]): 6.42
